Test results: PubChem BioAssay
Results filed as inconclusive are left out.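 Rule for the calls, unless noted: active = RAM network inhibition above 8.4% in each of two replicates, 3 SD over the compound average; inconclusive = above 8.4% inhibition in only one replicate; inactive = 8.4% inhibition or less in each replicate.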

Assays:
[1] = S. cerevisiae growth inhibition in permissive medium (OD615), pilot counter-assay for S. cerevisiae lifespan shortening project, permissive growth control (AID 705;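 active = growth inhibition above 25% in both replicates, a cutoff set 3 SD above the mean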); details: OD615, 24 h, at 10 µM, active compounds read high
How it was run: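 System: S. cerevisiae with engineered DeaD lifespan system / Measured by: absorbance (optical density) at 615 nm / Read-out: reduction in yeast growth (OD615) / Times: 4 h cell pre-growth, 24 h exposure at 30 °C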

[2] = S. cerevisiae growth inhibition in restrictive medium, OD615, pilot screen, restrictive growth control, yeast lifespan reduction project (AID 706;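 active = growth inhibition above a set limit, 3 SD over mean compound inhibition, in both replicates, cut at about 43% in these data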;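 note: modified DeaD lifespan yeast strain shifted to restrictive glucose medium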); details: OD615, 48 h, at 10 µM, active compounds read high
How it was run: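 System: Engineered S. cerevisiae DeaD strain | Buffer or medium: Glucose-based CSMM-D restrictive medium | Schedule: 4 h pre-incubation, 48 h exposure at 30 °C | Technique: Optical density at 615 nm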

[3] = doxorubicin toxicity protection in MRP-1 cells – H69AR cells, CellTiter-Glo, duplicate, MRP-1 activator project, pilot screen (AID 807;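 active = viability increase at or above a cutoff of the median across tested compounds plus 3 SD, cut at about 8.5% in these data, passing the limit was not always enough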;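 note: compound pretreatment 18-22 h then 72 h combined with doxorubicin; 0% = doxorubicin alone and 100% = vehicle without doxorubicin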); details: H69AR viability with doxorubicin, CellTiter-Glo luminescence; at 10 µM; active compounds read high
[4] = RAM pathway blockade in budding yeast – dse1pr::URA3 reporter, 5-FOA selection, pilot screen (AID 869;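 active = inhibition over a set limit, the all-compound mean plus 3 SD, in both replicate runs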;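 note: 0% = DMSO wells with no growth and 100% = 10 µM 1-NA-PP1 with full growth; RAM network block rescues cells from 5-FOA so hits raise OD615 growth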); details: S. cerevisiae dse1pr::URA3 5-FOA growth, OD615, 2 d; at 10 µM; active compounds read high; strain carries analog-sensitive mutant Cbk1 kinase
[5] = RAM signaling pathway blockade in yeast – S. cerevisiae, Pdr1DBD-CYC8 efflux-inhibited sensitized strain, primary screen (AID 1298);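 note: 0% = DMSO untreated cells without growth and 100% = 10 µM 1-NA-PP1 full growth; higher means more yeast growth rescued from 5-FOA killing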; details: S. cerevisiae cbk1-as DSE1-URA3 strain, 5-FOA growth OD615, 2 d; at 50 µM; active compounds read high
[6] = viability of PTEN-null HCT116 cells – cell-based, HCT116 clonal line, CellTiter-Glo, pilot screen (AID 824;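 active = viability at or below 27.92% in each of two runs, the all-compound median minus 4 SD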;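 note: 0% = 20 µM Hyamine control and 100% = vehicle cell control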); details: HCT116 PTEN-deleted viability, 60 h, at 10 µM, active compounds read low
[7] = viability of HCT116 without oncogenic beta-catenin – human colon tumor cells, pilot screen (AID 823;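 active = cell viability at or below a set limit in both duplicate runs, the limit being the all-compound median minus 4 SD, cut at about 23% in these data, passing the limit was not always enough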;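 note: 0% = wells killed by 20 µM Hyamine and 100% = untreated DMSO cell wells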); details: HCT116 beta-catenin knockout viability, CellTiter-Glo, 60 h; at 10 µM; active compounds read low

COc1ccc(S(=O)(=O)Cc2ccc(C(=O)N3CCN(c4ccc(Cl)cc4)CC3)o2)cc1
inactive: growth inhibition [1] 2.93% | growth inhibition [2] -3.86% | viability increase [3] -4.86% | inhibition [4] 0.375% | RAM network inhibition [5] 6.31%

O=C(c1ccc(CN2CCOCC2)cc1)N1CCC(Cc2ccccc2)CC1
inactive: growth inhibition [1] -5.94% | growth inhibition [2] -3.29% | viability increase [3] -0.71% | viability [6] 93.1% | inhibition [4] 1.29% | RAM network inhibition [5] 9.1%

CCn1c(=O)c(=O)[nH]c2cc(C(=O)NC3CCCc4ccccc43)ccc21 (centres undefined)
inactive: growth inhibition [1] -2.89% | growth inhibition [2] -5.91% | viability increase [3] -5.19% | inhibition [4] 1.7% | RAM network inhibition [5] 3.67%

O=C(Nc1nnc(-c2cccs2)o1)c1cccc(F)c1
inactive: growth inhibition [1] -18.7% | growth inhibition [2] 9.29% | viability increase [3] -1.42% | inhibition [4] 0.745% | RAM network inhibition [5] 3.47%

Cc1cc(N2CCN(S(=O)(=O)c3ccc(Cl)cc3)CC2)c2ccccc2n1
inactive: growth inhibition [1] -3.2% | growth inhibition [2] -2.46% | viability increase [3] -2.62% | inhibition [4] -0.15% | RAM network inhibition [5] 2.74%

COc1cc2c(cc1OC)C(c1cccs1)NCC2 (centres undefined)
inactive: growth inhibition [1] -10.4% | growth inhibition [2] -8.06% | viability increase [3] -3.87% | viability [6] 92.6% | inhibition [4] 0.41% | RAM network inhibition [5] 4.46%

N#Cc1nc(COc2cccc(Cl)c2)oc1N1CCCC1
inactive: growth inhibition [1] 4.94% | growth inhibition [2] 11.2% | viability [7] 82.7% | viability [6] 82.7% | inhibition [4] -0.7% | RAM network inhibition [5] 0.47%

Cc1cccc(-n2ncc3c(N4CC(C)CC(C)C4)ncnc32)c1 (centres undefined)
inactive: growth inhibition [1] -1.33% | growth inhibition [2] -3.92% | viability [7] 59.9% | viability [6] 78.1% | inhibition [4] 1.74% | RAM network inhibition [5] 6.19%

CC1=C(C(=O)OCc2ccc3c(c2)OCO3)C(c2ccccc2)NC(=O)N1 (centres undefined)
inactive: growth inhibition [1] -12% | growth inhibition [2] -9.41% | viability increase [3] -4.88% | inhibition [4] 1.81% | RAM network inhibition [5] 2.03%

O=C(Nc1nnc(-c2cccs2)o1)c1cccc(Oc2ccccc2)c1
inactive: growth inhibition [1] 16.2% | growth inhibition [2] 24.4% | viability increase [3] -6.06% | inhibition [4] 1.83% | RAM network inhibition [5] 2.76%

CCOCCn1c(-c2ccc(OC)cc2)nc2ccccc21
inactive: growth inhibition [1] -16.9% | growth inhibition [2] -10.7% | viability [7] 93.6% | viability [6] 82.8% | inhibition [4] 1.63% | RAM network inhibition [5] 5.07%

Cc1nc(N2CCN(Cc3ccc4c(c3)OCO4)CC2)c2oc3ccccc3c2n1
inactive: growth inhibition [1] -0.195% | growth inhibition [2] -1.24% | viability increase [3] -4.93% | inhibition [4] 2% | RAM network inhibition [5] 4.68%

COc1ccc(NC(=O)NCCCN2CCN(c3cc(C)ccc3C)CC2)cc1
inactive: growth inhibition [1] -11.2% | growth inhibition [2] -19.5% | viability increase [3] -6.14% | inhibition [4] 0.485% | RAM network inhibition [5] 2.1%

O=C(CCS(=O)(=O)c1ccccc1)Nc1nc2c(s1)CCCC2
inactive: growth inhibition [1] -16.6% | growth inhibition [2] -17.7% | viability increase [3] -8.89% | inhibition [4] 0.495% | RAM network inhibition [5] 3.5%

COc1ccc(-n2c(Cc3cc(=O)[nH]c(=O)[nH]3)nnc2SCC(=O)N2CCC(C)CC2)cc1
inactive: growth inhibition [1] -11.5% | growth inhibition [2] 4.4% | viability [7] 98.2% | viability [6] 96.9% | inhibition [4] 2.92% | RAM network inhibition [5] 0.47%

N#Cc1ccc(Sc2nc3ccccc3[nH]2)cc1C#N
inactive: growth inhibition [1] -7.23% | growth inhibition [2] 4.58% | viability increase [3] -5.02% | viability [6] 89.8% | inhibition [4] 2.44% | RAM network inhibition [5] 1.9%

Cc1nc2nc(SCC(=O)N3CCOCC3)nn2c(C)c1Cc1ccccc1
inactive: growth inhibition [1] -0.01% | growth inhibition [2] 1.59% | viability increase [3] -3.4% | viability [6] 95.5% | inhibition [4] 1.7% | RAM network inhibition [5] 0.77%

O=C(CSc1nc(-c2ccco2)cc(C(F)(F)F)n1)Nc1ccc(C(=O)N2CCCCC2)cc1
inactive: growth inhibition [1] 0.645% | growth inhibition [2] -0.65% | viability increase [3] -2.87% | inhibition [4] 1.97% | RAM network inhibition [5] 3.42%

CCNc1nc(Oc2ccc(C(=O)OCC)cc2)nc(SC)n1
inactive: growth inhibition [1] -5.11% | growth inhibition [2] 1.57% | viability increase [3] -1.58% | viability [6] 78.9% | inhibition [4] 2.05% | RAM network inhibition [5] 2.82%

Cc1noc(/C=C/N(C)C)c1S(=O)(=O)N1CCCC(C(=O)NCc2ccco2)C1 (centres undefined)
inactive: growth inhibition [1] 4.93% | growth inhibition [2] -2.94% | viability [7] 97.6% | viability [6] 92.1% | inhibition [4] 0.86% | RAM network inhibition [5] 4.7%

O=C(CN1CCCCC1)Nc1ccc(F)c(Cl)c1
inactive: growth inhibition [1] 5.67% | growth inhibition [2] 4.63% | viability increase [3] -2.13% | viability [6] 98.4% | inhibition [4] 1.7% | RAM network inhibition [5] -0.11%

COc1ccc(NC(=O)c2oc3ccccc3c2C)c(OC)c1
inactive: growth inhibition [1] -7.12% | growth inhibition [2] -1.27% | viability increase [3] -3.83% | viability [6] 96.1% | inhibition [4] 0.97% | RAM network inhibition [5] 7.99%

COc1cc(C(=O)N2CCN(c3ccc(C)cc3C)CC2)cc(OC)c1OC
inactive: growth inhibition [1] -4.88% | growth inhibition [2] 2.84% | viability increase [3] -5% | inhibition [4] 0.135% | RAM network inhibition [5] 4.77%

CSc1nc(N2CCN(CCO)CC2)c2sc3nc(-c4ccco4)c4c(c3c2n1)CCC4
inactive: growth inhibition [1] -5.56% | growth inhibition [2] -10.7% | viability increase [3] -8.19% | inhibition [4] -1.67% | RAM network inhibition [5] -2.9%

CCOc1ccc(-c2cc(CCCC(=O)Nc3cccc(OC)c3)no2)cc1
inactive: growth inhibition [1] -6.04% | growth inhibition [2] 3.52% | viability increase [3] -5.12% | inhibition [4] 3.28% | RAM network inhibition [5] 0.05%

Cn1nc(-c2ccc(Cl)cc2)c2cc(C(=O)NCCN3CCOCC3)sc21
inactive: growth inhibition [1] -4.46% | growth inhibition [2] -5.2% | viability increase [3] -7.41% | inhibition [4] 0.45% | RAM network inhibition [5] -1.47%

Cc1ccccc1CN1C(=O)C(O)(CC(=O)c2ccncc2)c2ccccc21 (centres undefined)
inactive: growth inhibition [1] -11.4% | growth inhibition [2] -5.55% | viability increase [3] -5.61% | inhibition [4] 1.28% | RAM network inhibition [5] 5.38%

Cn1c(C(=O)NC2CCCCCC2)cc2c(=O)n(C)c3ccccc3c21
inactive: growth inhibition [1] 1.31% | growth inhibition [2] -8.3% | viability increase [3] -6.4% | inhibition [4] 1.1% | RAM network inhibition [5] 2.31%

CCCOC(=O)c1ccc(OCC(O)Cn2c(C)nc3ccccc32)cc1 (centres undefined)
inactive: growth inhibition [1] -11.1% | growth inhibition [2] -3.87% | viability increase [3] -1.73% | viability [6] 57.2% | inhibition [4] 0.99% | RAM network inhibition [5] 6.95%

O=C(Nc1ccc(S(=O)(=O)N2CCOCC2)cc1)C1COc2ccccc2O1 (centres undefined)
inactive: growth inhibition [1] -6.88% | growth inhibition [2] -3.29% | viability increase [3] -1.63% | viability [6] 104% | inhibition [4] 0.055% | RAM network inhibition [5] 1.34%

CSc1nc2c(cnn2-c2ccc(C)c(C)c2)c(=O)[nH]1
inactive: growth inhibition [1] 3.89% | growth inhibition [2] 1.82% | viability increase [3] -8.82% | inhibition [4] 2.08% | RAM network inhibition [5] 0.57%

O=C(CCc1ccccc1)Nc1nnc(-c2ccc3c(c2)CCCC3)o1
inactive: growth inhibition [1] -1.89% | growth inhibition [2] 11.3% | viability [7] 53.6% | viability [6] 72.1% | inhibition [4] 0.09% | RAM network inhibition [5] 5.06%

COc1ccc(Cl)cc1N1C(=O)C2CCCN2C1c1ccc(F)c(F)c1 (centres undefined)
inactive: growth inhibition [1] -5.22% | growth inhibition [2] -6.92% | viability [7] 98.1% | viability [6] 92.7% | inhibition [4] 1.33% | RAM network inhibition [5] 6.15%

O=C(CSc1oc(-c2ccc(F)cc2)nc1S(=O)(=O)c1ccc(F)cc1)NCC1CCCO1 (centres undefined)
inactive: growth inhibition [1] -8.11% | growth inhibition [2] -3.3% | viability increase [3] -7.22% | inhibition [4] 1.05% | RAM network inhibition [5] 6.87%

CN1C(=O)C(O)(CC(=O)c2ccccn2)c2cc(Br)ccc21 (centres undefined)
inactive: growth inhibition [1] -0.08% | growth inhibition [2] 6.53% | viability increase [3] -7.14% | inhibition [4] 0.9% | RAM network inhibition [5] 3.11%

CCOC(=O)C1=C(C)N=c2s/c(=C\c3ccncc3)c(=O)n2C1c1ccc2c(c1)OCO2 (centres undefined)
inactive: growth inhibition [1] -12% | growth inhibition [2] 23.8% | viability increase [3] -7.87% | inhibition [4] 3.46% | RAM network inhibition [5] 8.86%

OC(COc1ccc(C2C=CCC2)cc1)CN1CCCCC1 (centres undefined)
inactive: growth inhibition [1] 0.36% | growth inhibition [2] -8.12% | viability increase [3] -4.7% | inhibition [4] 1.75% | RAM network inhibition [5] 3.83%

c1coc(CNc2c3c(nc4ccccc24)CCC3)c1
inactive: growth inhibition [1] -9.23% | growth inhibition [2] -0.365% | viability increase [3] -5.72% | inhibition [4] -0.205% | RAM network inhibition [5] 0.83%

CCN1CCN(c2cc(C)c3cc(NC(=O)c4ccc(Br)o4)ccc3n2)CC1
inactive: growth inhibition [1] -8.91% | growth inhibition [2] -15.6% | viability increase [3] -8.37% | inhibition [4] 1.75% | RAM network inhibition [5] 0.84%

COc1cccc(C(=O)Nc2nnc(-c3ccc(Cl)cc3)o2)c1
inactive: growth inhibition [1] 2.17% | growth inhibition [2] 2.42% | viability increase [3] -3.33% | inhibition [4] 1.6% | RAM network inhibition [5] -1.16%

COc1ccccc1CNC(=O)CN1CCN(Cc2ccc(Cl)cc2)C1=O
inactive: growth inhibition [1] 7.3% | growth inhibition [2] 10.3% | viability [7] 98.3% | viability [6] 92.5% | inhibition [4] 1.5% | RAM network inhibition [5] 0.67%

COc1ccc(OC)c(C2CC(=O)N3CN(c4ccc(C)c(Cl)c4)CSC3=C2C#N)c1 (centres undefined)
inactive: growth inhibition [1] -0.805% | viability increase [3] -3.72% | viability [7] 90.6% | viability [6] 94.4% | inhibition [4] 2.44% | RAM network inhibition [5] 7.86%

CN(c1ccccc1)S(=O)(=O)c1ccc(C(=O)Nc2nccs2)cc1
inactive: growth inhibition [1] -17.4% | growth inhibition [2] -19.6% | viability [7] 84.8% | viability [6] 83.3% | inhibition [4] 3.73% | RAM network inhibition [5] 4.85%
